Source: paper PMC4935665 (Journal of bone and mineral research : the official journal …, 2016)

Legend:
cynomolgus monkeys = assay: Single SC injection in cynomolgus monkeys, serum Ca; assay type: in vivo, cynomolgus monkey; settings: SC 10 nmol/kg
Outline: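 Normal cynomolgus monkeys receive SC injections in two experiments, with serum Ca followed after injection. In experiment 1, animals get vehicle or test peptide at 0.25, 0.5 or 1.0 nmol/kg, three animals per dose.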

in vivo = settings: rat, iv, 24.3 nmol/kg
TPTX rats [1] = assay: Single IV injection in TPTX rats, serum Ca and Pi; assay type: in vivo, rat; settings: for time for sPi to return to vehicle-control levels: single IV 24.3 nmol/kg; for sCa response versus sham-control level: single IV 24.3 nmol/kg (highest dose); for duration of modest, transient sCa increase and sPi decrease: single IV, dose 80-fold higher than that used for LA-PTH
rats = settings: daily injection 20 nmol/kg sc; cited from earlier work
HP patients = settings: cited from earlier work
TPTX rats [2] = assay type: in vivo, rat; settings: once daily SC 9 nmol/kg
[3] = rat, in vivo, iv
[4] = human, in vivo; cited from earlier work
[5] = HP patients, single SC injection

Row | Compound | efficacy for elevating sCa compared with PTH(1–84) (cynomolgus monkeys; n = 3) | half-life (in vivo) [min] | time for sPi to return to vehicle-control levels (TPTX rats [1]) [h] | sCa response versus sham-control level (TPTX rats [1]) | duration of modest, transient sCa increase and sPi decrease (TPTX rats [1]) [h] | serum calcium or phosphorus (rats) | time for sCa to return to vehicle-control levels (cynomolgus monkeys) [h] | peak sCa level (cynomolgus monkeys; n = 2) | time for mean serum Ca to return to pre-dose, hypocalcemic levels (HP patients; [5]) [h] | time of peak sCa levels post-administration (HP patients; [5]) [h] | serum half-life times (HP patients; human, in vivo, sc) | subjects with hypercalcemia at peak times (HP patients; human, in vivo, sc) [%] | lumbar and femur BMD (TPTX rats [2]) | sCa versus vehicle-injected TPTX rats (TPTX rats [2]) | sPi versus vehicle-injected TPTX rats (TPTX rats [2]) | trabecular number at the distal femur (TPTX rats [2]) | serum half-life t1/2 [3] [min] | true serum half-life in the blood [4]
1 | CC[C@H](C)[C@H](NC(=O)[C@H](CCC(=O)O)NC(=O)[C@H](CO)NC(=O)[C@@H](NC(=O)[C@@H](N)CO)C(C)C)C(=O)N[C@@H](CCC(N)=O)C(=O)N[C@@H](CC(C)C)C(=O)N[C@@H](CCSC)C(=O)N[C@@H](Cc1c[nH]cn1)C(=O)N[C@@H](CC(N)=O)C(=O)N[C@@H](CC(C)C)C(=O)NCC(=O)N[C@@H](CCCCN)C(=O)N[C@@H](Cc1c[nH]cn1)C(=O)N[C@@H](CC(C)C)C(=O)N[C@@H](CC(N)=O)C(=O)N[C@@H](CO)C(=O)N[C@@H](CCSC)C(=O)N[C@@H](CCC(=O)O)C(=O)N[C@@H](CCCNC(=N)N)C(=O)N[C@H](C(=O)N[C@@H](CCC(=O)O)C(=O)N[C@@H](Cc1c[nH]c2ccccc12)C(=O)N[C@@H](CC(C)C)C(=O)N[C@@H](CCCNC(=N)N)C(=O)N[C@@H](CCCCN)C(=O)N[C@@H](CCCCN)C(=O)N[C@@H](CC(C)C)C(=O)N[C@@H](CCC(N)=O)C(=O)N[C@@H](CC(=O)O)C(=O)N[C@H](C(=O)N[C@@H](Cc1c[nH]cn1)C(=O)N[C@@H](CC(N)=O)C(=O)N[C@@H](Cc1ccccc1)C(=O)O)C(C)C)C(C)C [PTH(1–34)] | even less effective | 7.8 | ≤ 10 | failed to attain the sCa levels seen in the sham-control animals | < 6 | little or no change |  |  |  |  |  |  |  |  |  |  |  | 
2 | PTH(1–84): human parathyroid hormone, produced recombinantly |  |  | ≤ 10 | failed to attain the sCa levels seen in the sham-control animals | < 6 |  | ≤ 24 | ~ 11.4 mg/dL | ≤ 24 | ~7 | two to three hours | 71 | significantly increased | no persistent increase | only marginal reductions | significantly increased | 5.4 | five minutes or less
